Data published in ChEMBL document CHEMBL1125745, “Unsaturated and carbocyclic nucleoside analogues: synthesis, antitumor, and antiviral activity” (J Med Chem, 1991).

Columns and labels:
L1210 [1] = assay: (§1) Compound was evaluated for inhibition of macromolecular synthesis in murine leukemia L1210 cells at 4 hour against DNA.; format: functional, Mus musculus; design: scale not given: the % may be the effect or the level left
L1210 [2] = assay: Cytotoxicity was evaluated against L1210 leukemia cell line at 1000 ug/disk.; format: functional, Mus musculus
How it was run: (§2)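 Disk zone assay: analogue dilutions on 6.5 mm paper disks were placed on dishes with a 0.8% agar bottom layer and a 0.44% soft-agar top layer of tumor cells (≤1 × 10^5/plate) in Fishers-CMRL-1066 with 12% horse serum. Plates were incubated 6-10 days and the inhibition zone was measured by microscope; 200 zone units = 6 mm.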

Mus musculus [3] = species on record: Mus musculus; assay: (§3) Cytotoxicity was evaluated against low malignancy line at 1000 ug/disk.; format: functional; how it was run: as §2
Homo sapiens [4] = species on record: Homo sapiens; assay: Cytotoxicity was evaluated against C116 human solid tumor at 1000 ug/disk.; format: functional; how it was run: as §2
L1210 [5] = assay: Inhibitory activity against murine leukemia L1210 cells; format: functional, cell-based; conditions: Mus musculus
MC-38 = assay: Cytotoxicity was evaluated against C38 solid tumor of mouse at 1000 ug/disk.; format: functional; how it was run: as §2
L1210 [6] = assay: (§4) Compound was evaluated for inhibition of macromolecular synthesis in murine leukemia L1210 cells at 4 hour against Protein; format: functional, Mus musculus; design: scale not given: the % may be the effect or the level left
L1210 [7] = assay: (§5) Compound was evaluated for inhibition of macromolecular synthesis in murine leukemia L1210 cells at 4 hour against RNA.; format: functional, Mus musculus; design: scale not given: the % may be the effect or the level left
Mus musculus [8] = species on record: Mus musculus; assay: (§6) Compound was evaluated for inhibition of macromolecular synthesis in murine leukemia L1210 cells at 1 hour against Protein; format: functional; design: scale not given: the % may be the effect or the level left
Mus musculus [9] = species on record: Mus musculus; assay: as §4; format: functional; design: scale not given: the % may be the effect or the level left
[10] = as §3; format: functional; how it was run: as §2
Nucleic Acid [11] = assay: Compound was evaluated for inhibition of macromolecular synthesis in murine leukemia L1210 cells at 8 hour against RNA.; format: functional, cell-based; design: scale not given: the % may be the effect or the level left; conditions: Mus musculus
Nucleic Acid [12] = assay: as §1; format: functional, cell-based; design: scale not given: the % may be the effect or the level left; conditions: Mus musculus
Nucleic Acid [13] = assay: (§7) Compound was evaluated for inhibition of macromolecular synthesis in murine leukemia L1210 cells at 1 hour against RNA.; format: functional, cell-based; design: scale not given: the % may be the effect or the level left; conditions: Mus musculus
Nucleic Acid [14] = assay: Compound was evaluated for inhibition of macromolecular synthesis in murine leukemia L1210 cells at 8 hour against DNA.; format: functional, cell-based; design: scale not given: the % may be the effect or the level left; conditions: Mus musculus
Mus musculus [15] = species on record: Mus musculus; assay: Compound was evaluated for inhibition of macromolecular synthesis in murine leukemia L1210 cells at 8 hour against Protein; format: functional; design: scale not given: the % may be the effect or the level left
Nucleic Acid [16] = assay: as §5; format: functional, cell-based; design: scale not given: the % may be the effect or the level left; conditions: Mus musculus
Nucleic Acid [17] = assay: (§8) Compound was evaluated for inhibition of macromolecular synthesis in murine leukemia L1210 cells at 1 hour against DNA.; format: functional, cell-based; design: scale not given: the % may be the effect or the level left; conditions: Mus musculus
[18] = Cytotoxicity was evaluated against low malignancy line at 500 ug/disk.; format: functional; how it was run: as §2
L1210 [19] = assay: Compound were evaluated for inhibition of macromolecular synthesis in murine leukemia L1210 cells at 4 hour against Protein; format: functional, Mus musculus; design: scale not given: the % may be the effect or the level left
L1210 [20] = assay: Compounds were evaluated for inhibition of macromolecular synthesis in murine leukemia L1210 cells at 1 hour against DNA.; format: functional, Mus musculus; design: scale not given: the % may be the effect or the level left
L1210 [21] = assay: Compound were evaluated for inhibition of macromolecular synthesis in murine leukemia L1210 cells at 4 hour against RNA.; format: functional, Mus musculus; design: scale not given: the % may be the effect or the level left
L1210 [22] = assay: Compound were evaluated for inhibition of macromolecular synthesis in murine leukemia L1210 cells at 1 hour against Protein; format: functional, Mus musculus; design: scale not given: the % may be the effect or the level left
L1210 [23] = assay: Cytotoxicity was evaluated against L1210 leukemia cell line at 500 ug/disk.; format: functional, Mus musculus; how it was run: as §2
[24] = Cytotoxicity was evaluated against CO9 solid tumor of mouse at 500 ug/disk.; format: functional; how it was run: as §2
L1210 [25] = assay: Compounds were evaluated for inhibition of macromolecular synthesis in murine leukemia L1210 cells at 1 hour against RNA.; format: functional, Mus musculus; design: scale not given: the % may be the effect or the level left
Homo sapiens [26] = species on record: Homo sapiens; assay: Cytotoxicity was evaluated against PO1 human solid tumor at 500 ug/disk.; format: functional; how it was run: as §2
L1210 [27] = assay: Compound were evaluated for inhibition of macromolecular synthesis in murine leukemia L1210 cells at 4 hour against DNA.; format: functional, Mus musculus; design: scale not given: the % may be the effect or the level left
Mus musculus [28] = species on record: Mus musculus; assay: Selectivity index which is the ratio of IC50 to EC50 of R-MuLV.; format: functional
[29] = Inhibition of incorporation of labeled precursor into macromolecules of noninfected SC-1 cells with the compound at a concentration 100 uM determined against uridine.; format: functional
How it was run: (§9)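 Noninfected SC-1 cells were incubated with analogue as in the cytotoxicity setup, and [3H]thymidine, [3H]uridine or [3H]leucine was added. After 4 h, wells were washed with ice-cold PBS and cells were lysed in 1% SDS, 0.01 M EDTA, 0.01 M Tris pH 7.7. Lysates were dried on glass-fiber filters, and label is expressed as percent of incorporation in untreated cells.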

Mus musculus [30] = species on record: Mus musculus; assay: Concentration that reduces Friend murine leukemia virus titer by 50%; format: functional, organism-based
How it was run: (§10)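 SC-1 cells (1 × 10^4/well) were pretreated with polybrene, infected 2 h at 37 °C with F-MuLV or R-MuLV in EMEM-5 with 8 µg/mL polybrene, washed, and refed with analogue for 72 h. They were then UV-irradiated and overlaid with XC cells (2 × 10^5) for 48 h, fixed and stained with crystal violet. Multinucleated cells were counted and EC50 was taken by linear regression versus untreated cultures.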

[31] = Inhibition of incorporation of labeled precursor into macromolecules of noninfected SC-1 cells with the compound at a concentration 100 uM determined against thymidine; format: functional; how it was run: as §9
[32] = Inhibition of incorporation of labeled precursor into macromolecules of noninfected SC-1 cells with the compound at a concentration 300 uM determined against uridine.; format: functional
How it was run: (§11)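 SC-1 cells seeded in 24-well trays at 1 × 10^4 cells/mL, incubated overnight at 37 °C, then exposed to analogue for 72 h at 37 °C. Labeled thymidine (2.5 µCi), [3H-5,6]uridine or [3H-4,5]leucine was added. After 4 h, cells were washed with cold PBS, lysed in 1% SDS/0.01 M EDTA/0.01 M Tris pH 7.7, and lysates were dried on GF/B filters. Result given as % of untreated incorporation.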

[33] = Selectivity index is the ratio of IC50 to EC50 of F-MuLV.; format: functional
[34] = Inhibition of incorporation of labeled precursor into macromolecules of noninfected SC-1 cells with the compound at a concentration 300 uM determined against leucine.; format: functional; how it was run: as §11
Mus musculus [35] = species on record: Mus musculus; assay: Concentration that reduces Rauscher murine leukemia virus titer by 50%; format: functional, organism-based; how it was run: as §10
Mus musculus [36] = species on record: Mus musculus; assay: Cytotoxicity was evaluated; format: functional
How it was run: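 SC-1 cells (1 × 10^4 cells/mL) were seeded, incubated overnight at 37 °C, refed with EMEM-10 and given diluted analogue in triplicate for 72 h at 37 °C. Cells were trypsinized and counted in a Coulter counter. The mean of three wells gave percent of control count, and IC50 was calculated by linear regression.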

[37] = Inhibition of incorporation of labeled precursor into macromolecules of noninfected SC-1 cells with the compound at a concentration 300 uM determined against thymidine; format: functional; how it was run: as §11
[38] = Inhibition of incorporation of labeled precursor into macromolecules of noninfected SC-1 cells with the compound at a concentration 100 uM determined against leucine.; format: functional; how it was run: as §9
PO3 = assay: Cytotoxicity was evaluated against PO3 cell line at 250 ug/disk.; format: functional, Mus musculus; how it was run: as §2
Homo sapiens [39] = species on record: Homo sapiens; assay: Cytotoxicity was evaluated against PO1 human solid tumor at 250 ug/disk.; format: functional; how it was run: as §2
L1210 [40] = assay: Cytotoxicity was evaluated against L1210 leukemia cell line at 250 ug/disk.; format: functional, Mus musculus; how it was run: as §2
L1210 [41] = assay: as §6; format: functional, Mus musculus; design: scale not given: the % may be the effect or the level left
L1210 [42] = assay: as §7; format: functional, Mus musculus; design: scale not given: the % may be the effect or the level left
[43] = Cytotoxicity was evaluated against low malignancy line at 250 ug/disk.; format: functional; how it was run: as §2
Homo sapiens [44] = species on record: Homo sapiens; assay: Cytotoxicity was evaluated against C116 human solid tumor at 250 ug/disk.; format: functional; how it was run: as §2
L1210 [45] = assay: as §8; format: functional, Mus musculus; design: scale not given: the % may be the effect or the level left

Cc1cn(C2C=CCO2)c(=O)[nH]c1=O (stereo unspecified)
Control (L1210 [1]): 10% | Cytotoxicity (L1210 [2]): 410 | Cytotoxicity (Mus musculus [3]): 500 | Cytotoxicity (Homo sapiens [4]): 260 | IC50 (L1210 [5]): 50 µM | Cytotoxicity (MC-38): 430 | Control (L1210 [6]): 90% | Control (L1210 [7]): 50%

Oc1nccc(NCC#CCCl)n1
Control (Mus musculus [8]): 85% | Control (Mus musculus [9]): 70% | Cytotoxicity (L1210 [2]): 530 | Cytotoxicity [10]: 600 | Control (Nucleic Acid [11]): 18% | Cytotoxicity (Homo sapiens [4]): 660 | IC50 (L1210 [5]): 20 µM | Control (Nucleic Acid [12]): 35% | Control (Nucleic Acid [13]): 75% | Control (Nucleic Acid [14]): 5% | Control (Mus musculus [15]): 55% | Control (Nucleic Acid [16]): 60% | Cytotoxicity (MC-38): 720 | Control (Nucleic Acid [17]): 60%

Nc1ccn(C/C=C\CCl)c(=O)n1
Cytotoxicity [18]: 450 | Control (L1210 [19]): 100% | Control (L1210 [20]): 80% | Control (L1210 [21]): 100% | Control (L1210 [22]): 100% | IC50 (L1210 [5]): 10 µM | Cytotoxicity (L1210 [23]): 640 | Cytotoxicity [24]: 410 | Control (L1210 [25]): 100% | Cytotoxicity (Homo sapiens [26]): 640 | Control (L1210 [27]): 67%

Nc1ncnc2c1ncn2C1C(O)C(O)C(CO)C1O (stereo unspecified)
SI (Mus musculus [28]): 9.1 | Precursor inhibition [29]: 56% | EC50 (Mus musculus [30]): 67.3 µM | Precursor inhibition [31]: 115% | Precursor inhibition [32]: 29% | SI [33]: 3.4 | Precursor inhibition [34]: 53% | EC50 (Mus musculus [35]): 25 µM | IC50 (Mus musculus [36]): 281 µM | Precursor inhibition [37]: 110% | Precursor inhibition [38]: 99%

Nc1ccn(C2C=CCO2)c(=O)n1 (stereo unspecified)
Cytotoxicity (PO3): 500 | Cytotoxicity (Homo sapiens [39]): 600 | Cytotoxicity (L1210 [40]): 500 | Control (L1210 [1]): 55% | Control (L1210 [41]): 100% | IC50 (L1210 [5]): 28 µM | Control (L1210 [42]): 100% | Control (L1210 [6]): 50% | Control (L1210 [7]): 85% | Cytotoxicity [43]: 400 | Cytotoxicity (Homo sapiens [44]): 450 | Control (L1210 [45]): 85%
